Data as given in ChEMBL document CHEMBL2311452 (J Med Chem, 2013).

Experiments:
Neuraminidase [1] = biological target: T1, Neuraminidase (Influenza A virus, UniProt B4URF0); assay: Inhibition of influenza A virus (A/Guangdong/376/2001(H1N1)) neuraminidase infected in chick embryo using MUNANA as substrate after 1 hr by spectrophotometric analysis
Neuraminidase [2] = biological target: T1, Neuraminidase; assay: Inhibition of Influenza A virus (A/Indonesia/5/2005(H5N1)) neuraminidase infected in chick embryo using MUNANA as substrate after 1 hr by spectrophotometric analysis
Neuraminidase [3] = biological target: T1, Neuraminidase; assay: Inhibition of Influenza A virus (A/Sydney/5/1997(H3N2)) neuraminidase infected in chick embryo using MUNANA as substrate after 1 hr by spectrophotometric analysis
[4] = Mean residence time in Sprague-Dawley rat at 10 mg/kg, po; assay type: ADME, organism-based; set-up: dose 10 mg/kg, route oral; details: in vivo
Summary of the method: (§1)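 Single 10 mg/kg oral dose given to male Sprague-Dawley rats (~250 g), three per group. Blood was sampled via the retrobulbar vein at 0, 5, 15 and 30 min and at 1, 2, 5, 8 and 24 h. Plasma concentrations were measured by LC/MS/MS, and parameters came from noncompartmental analysis of mean plasma concentrations.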

[5] = AUC (0 to 8 hrs) in Sprague-Dawley rat at 10 mg/kg, po; assay type: ADME, organism-based; set-up: time < 8 hr, dose 10 mg/kg, route oral; details: plasma
Summary of the method: (§2)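 Male Sprague-Dawley rats (~250 g), three per group. One group received 10 mg/kg orally and the other 2 mg/kg intravenously. Blood was drawn from the retrobulbar vein at 0, 5, 15 and 30 min and at 1, 2, 5, 8 and 24 h. Plasma levels were measured by LC/MS/MS, and parameters were calculated by noncompartmental analysis of mean plasma concentrations.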

[6] = Terminal half life in Sprague-Dawley rat at 2 mg/kg, iv; assay type: ADME, organism-based; set-up: dose 2 mg/kg, route intravenous; details: in vivo, read-out: beta t1/2 (converted)
Summary of the method: (§3)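 Male Sprague-Dawley rats (~250 g), three per group, given a single 2 mg/kg intravenous dose. Blood samples were drawn via the retrobulbar vein at 0, 5, 15 and 30 min and at 1, 2, 5, 8 and 24 h. Plasma levels were quantified by LC/MS/MS, and parameters were derived by noncompartmental analysis of mean plasma concentrations.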

[7] = Oral bioavailability in Sprague-Dawley rat at 10 mg/kg; assay type: ADME, organism-based; details: in vivo; summary of the method: as §1
[8] = Cmax in Sprague-Dawley rat at 2 mg/kg, iv; assay type: ADME, organism-based; set-up: dose 2 mg/kg, route intravenous; details: in vivo; summary of the method: as §3
[9] = Volume of distribution at steady state in Sprague-Dawley rat at 2 mg/kg, iv; assay type: ADME, organism-based; set-up: dose 2 mg/kg, route intravenous; details: in vivo, read-out: Vdss; summary of the method: as §3
[10] = Cmax in Sprague-Dawley rat at 10 mg/kg, po; assay type: ADME, organism-based; set-up: dose 10 mg/kg, route oral; details: in vivo; summary of the method: as §1
[11] = Tmax in Sprague-Dawley rat at 10 mg/kg, po; assay type: ADME, organism-based; set-up: dose 10 mg/kg, route oral; details: in vivo; summary of the method: as §1
[12] = Mean residence time in Sprague-Dawley rat at 2 mg/kg, iv; assay type: ADME, organism-based; set-up: dose 2 mg/kg, route intravenous; details: in vivo; summary of the method: as §3
[13] = AUC (0 to 8 hrs) in Sprague-Dawley rat at 2 mg/kg, iv; assay type: ADME, organism-based; set-up: time < 8 hr, dose 2 mg/kg, route intravenous; details: plasma; summary of the method: as §2
[14] = Terminal half life in Sprague-Dawley rat at 10 mg/kg, po; assay type: ADME, organism-based; set-up: dose 10 mg/kg, route oral; details: in vivo, read-out: beta t1/2 (converted)
Summary of the method: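 Single 10 mg/kg oral dose given to male Sprague-Dawley rats (~250 g), three per group. Plasma concentrations were measured by LC/MS/MS, and parameters came from noncompartmental analysis of mean plasma concentrations.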

[15] = Clearance in Sprague-Dawley rat at 2 mg/kg, iv; assay type: ADME, organism-based; set-up: dose 2 mg/kg, route intravenous; details: in vivo; summary of the method: as §3
[16] = biological target: Neuraminidase (Influenza A virus) (UniProt B4URF0); assay: Inhibition of influenza A virus (A/Guangdong/376/2001(H1N1)) neuraminidase infected in chick embryo using MUNANA as substrate at 1 uM after 1 hr by spectrophotometric analysis
Neuraminidase [17] = biological target: T1, Neuraminidase; assay: Inhibition of Influenza A virus Mississippi/1/85(H3N2) neuraminidase
Neuraminidase [18] = biological target: T1, Neuraminidase; assay: Inhibition of Influenza A virus […]/78(H1N1) neuraminidase
Neuraminidase [19] = biological target: T1, Neuraminidase; assay: Inhibition of Influenza A virus H5N1 neuraminidase
[20] = Terminal half life in Sprague-Dawley rat at 10 mg/kg, iv; assay type: ADME, organism-based; set-up: dose 10 mg/kg, route intravenous; details: in vivo, read-out: beta t1/2 (converted)
[21] = Clearance in Sprague-Dawley rat at 10 mg/kg, iv; assay type: ADME, organism-based; set-up: dose 10 mg/kg, route intravenous; details: in vivo
[22] = Volume of distribution at steady state in Sprague-Dawley rat at 10 mg/kg, iv; assay type: ADME, organism-based; set-up: dose 10 mg/kg, route intravenous; details: in vivo, read-out: Vdss

T1 sequence (B4URF0 whole entry): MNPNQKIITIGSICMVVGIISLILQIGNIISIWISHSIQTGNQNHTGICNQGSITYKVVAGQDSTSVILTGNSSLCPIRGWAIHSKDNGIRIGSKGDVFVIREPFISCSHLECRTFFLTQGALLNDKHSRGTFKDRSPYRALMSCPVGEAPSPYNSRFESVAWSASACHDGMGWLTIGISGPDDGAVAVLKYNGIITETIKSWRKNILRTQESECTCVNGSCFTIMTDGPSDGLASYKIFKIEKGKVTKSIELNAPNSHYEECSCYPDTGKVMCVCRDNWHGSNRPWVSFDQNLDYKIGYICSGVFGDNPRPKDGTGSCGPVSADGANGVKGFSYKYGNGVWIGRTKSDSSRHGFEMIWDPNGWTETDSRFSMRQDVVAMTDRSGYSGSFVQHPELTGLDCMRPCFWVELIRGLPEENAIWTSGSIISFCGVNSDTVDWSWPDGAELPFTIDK
Chain of Neuraminidase (Influenza A virus) (B4URF0 as listed by the source): as the sequence (B4URF0 whole entry) above

Compound | IC50 (Neuraminidase [1]) | IC50 (Neuraminidase [2]) | IC50 (Neuraminidase [3]) | further results
CC(=O)N[C@H]1[C@H]([C@H](O)[C@H](O)CO)OC(C(=O)N[C@@H](CC(C)C)C(=O)O)=C[C@@H]1O | > 1000 µM | > 1000 µM | 918 µM | –
CC(=O)N[C@H]1[C@H]([C@H](O)[C@H](O)CO)OC(C(=O)N2CCOCC2)=C[C@@H]1O | 98.9 µM | 66.7 µM | 52.9 µM | –
CC(=O)N[C@H]1[C@H]([C@H](O)[C@H](O)CO)OC(C(=O)NCc2cccc(F)c2)=C[C@@H]1NC(=N)N | 0.09 µM | 0.001 µM | 0.013 µM | MRT [4]: 6.29 h; AUC(0-t) at 8 h [5]: 378 ng·h/mL; half-life [6]: 0.69 h; bioavailability [7]: 1.41%; Cmax [8]: 8800 ng/mL; Vd [9]: 0.23 L/kg; Cmax [10]: 260 nM; Tmax [11]: 1 h; MRT [12]: 0.65 h; AUC(0-t) at 8 h [13]: 5380 ng·h/mL; half-life [14]: 2.96 h; clearance [15]: 5.83 mL/min/kg
COc1ccc(CNC(=O)C2=C[C@H](O)[C@@H](NC(C)=O)[C@H]([C@H](O)[C@H](O)CO)O2)cc1 | > 1000 µM | > 1000 µM | 858 µM | –
CC(=O)N[C@H]1[C@H]([C@H](O)[C@H](O)CO)OC(C(=O)NCc2cccc(Cl)c2)=C[C@@H]1NC(=N)N | – | – | – | inhibition [16]: 51%
CC[C@H](C)[C@H](NC(=O)C1=C[C@H](O)[C@@H](NC(C)=O)[C@H]([C@H](O)[C@H](O)CO)O1)C(=O)O | > 1000 µM | 939 µM | 790 µM | –
CC(=O)N[C@H]1[C@H]([C@H](O)[C@H](O)CO)OC(C(=O)N[C@H](C(=O)O)c2ccccc2)=C[C@@H]1O | 60.5 µM | 74.4 µM | 60 µM | –
CC(=O)N[C@H]1[C@H]([C@H](O)[C@H](O)CO)OC(C(=O)O)=C[C@@H]1O [NEU5AC2EN] | – | – | – | IC50 (Neuraminidase [17]): 52 µM; IC50 (Neuraminidase [18]): 240 µM; IC50 (Neuraminidase [19]): 0.012 µM
CC(=O)N[C@H]1[C@H]([C@H](O)[C@H](O)CO)OC(C(=O)N[C@H](C(=O)O)C(C)C)=C[C@@H]1NC(=N)N | 2.14 µM | 4.19 µM | 0.107 µM | –
CC(=O)N[C@H]1[C@H]([C@H](O)[C@H](O)CO)OC(C(=O)N[C@H](C(=O)O)C(C)C)=C[C@@H]1N | 2.25 µM | 4.3 µM | 5.15 µM | –
CC(=O)N[C@H]1[C@H]([C@H](O)[C@H](O)CO)OC(C(=O)N[C@@H](C)C(=O)O)=C[C@@H]1NC(=N)N | 0.1 µM | 0.063 µM | 0.41 µM | –
CC(=O)N[C@H]1[C@H]([C@H](O)[C@H](O)CO)OC(C(=O)NCCC(=O)O)=C[C@@H]1NC(=N)N | 0.36 µM | 0.07 µM | 0.5 µM | –
CC(=O)N[C@H]1[C@H]([C@H](O)[C@H](O)CO)OC(C(=O)N2CCC(C(=O)O)CC2)=C[C@@H]1N | 6.33 µM | 5.76 µM | 5.86 µM | –
CC(=O)N[C@H]1[C@H]([C@H](O)[C@H](O)CO)OC(C(=O)NCc2ccc(C)cc2)=C[C@@H]1NC(=N)N | 0.26 µM | 0.28 µM | 0.85 µM | –
CC(=O)N[C@H]1[C@H]([C@H](O)[C@H](O)CO)OC(C(=O)NCc2ccccc2F)=C[C@@H]1NC(=N)N | 0.24 µM | 0.26 µM | 0.89 µM | –
CC(=O)N[C@H]1[C@H]([C@H](O)[C@H](O)CO)OC(C(=O)N[C@H](C(=O)O)C(C)C)=C[C@@H]1O | > 1000 µM | 793 µM | 688 µM | –
CC(=O)N[C@H]1[C@H]([C@H](O)[C@H](O)CO)OC(C(=O)NCc2ccccc2)=C[C@@H]1O | 143 µM | 822 µM | 707 µM | –
CC(=O)N[C@H]1[C@H]([C@H](O)[C@H](O)CO)OC(C(=O)N2CCC[C@@H](C(=O)O)C2)=C[C@@H]1N | 103 µM | 162 µM | 146 µM | –
CCOC(=O)C1=C[C@@H](OC(CC)CC)[C@H](NC(C)=O)[C@@H](N)C1.O=P(O)(O)O [OSELTAMIVIR PHOSPHATE] | – | – | – | half-life [20]: 1.6 h; bioavailability [7]: 4.3%; clearance [21]: 25 mL/min/kg; Cmax [10]: 30 ng/mL; Tmax [11]: 4 h; half-life [14]: 10.6 h; Vd [22]: 1.3 L/kg
CC(=O)N[C@H]1[C@H]([C@H](O)[C@H](O)CO)OC(C(=O)N[C@@H](CC(C)C)C(=O)O)=C[C@@H]1NC(=N)N | 5.11 µM | 3.51 µM | 22.5 µM | –
CC(=O)N[C@H]1[C@H]([C@H](O)[C@H](O)CO)OC(C(=O)NCc2ccc(F)cc2)=C[C@@H]1NC(=N)N | – | – | – | inhibition [16]: 54.8%
CC(=O)N[C@H]1[C@H]([C@H](O)[C@H](O)CO)OC(C(=O)O)=C[C@@H]1N=C(N)N [ZANAMIVIR] | – | – | – | half-life [20]: 1.1 h; clearance [21]: 31.7 mL/min/kg; Cmax [10]: 60 ng/mL; Tmax [11]: 1.2 h; Vd [22]: 0.8 L/kg
CC(=O)N[C@H]1[C@H]([C@H](O)[C@H](O)CO)OC(C(=O)NCC(=O)O)=C[C@@H]1N | 13.9 µM | 8.67 µM | 16.7 µM | –
CC(=O)N[C@H]1[C@H]([C@H](O)[C@H](O)CO)OC(C(=O)N[C@@H](CCC(=O)O)C(=O)O)=C[C@@H]1NC(=N)N | 0.45 µM | 0.16 µM | 0.81 µM | –
CC(=O)N[C@H]1[C@H]([C@H](O)[C@H](O)CO)OC(C(=O)N[C@@H](CC(C)C)C(=O)O)=C[C@@H]1N | 159 µM | 669 µM | 647 µM | –
